In ChEMBL document CHEMBL4396885, “Thioether-based 2-aminobenzamide derivatives: Novel HDAC inhibitors with potent in vitro and in vivo antitumor activity” (Eur J Med Chem, 2019):

Experiments:
[1] = system: A-375; test: Antiproliferative activity against human A375 cells assessed as growth inhibition at 8 uM after 72 hrs by CCK-8 assay relative to control; format: functional; conditions: A-375, 72 h, read-out: GI
[2] = system: A-375; test: Antiproliferative activity against human A375 cells assessed as decrease in cell viability after 72 hrs by CCK-8 assay; format: functional, cell-based; conditions: A-375, 72 h
Method in brief: (§1)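 Cells grown to 70–85% confluence (A375, A549, HCT116 in RPMI1640; HeLa, SMMC7721 in DMEM; 10% FBS, 37 °C, 5% CO2), seeded 4000/well, dosed after 12 h across a concentration range, incubated 72 h, then CCK-8 for 1 h; absorbance at 450 nm. IC50 as mean ± SD of three separate experiments.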

[3] = system: A549; test: Induction of apoptosis in human A549 cells assessed as viable cells at 0.5 uM after 48 hrs by Annexin V-FITC/propidium iodide staining based flow cytometry (reference value: 98%); format: functional; conditions: A549, 48 h, read-out: Activity
Method in brief: (§2)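 A549 seeded 4×10⁶ cells/well, dosed after 12 h with compound at various concentrations, harvested after 48 h. Resuspended in annexin-binding buffer, stained with Annexin V-FITC and propidium iodide for 15 min in the dark, analysed by flow cytometry; means of three separate experiments.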

[4] = system: A549; test: Cell cycle arrest in human A549 cells assessed as accumulation of cells at G0/G1 phase at 1 uM after 48 hrs by propidium iodide staining-based flow cytometry (reference value: 73.35%); format: functional
[5] = system: A549; test: Induction of apoptosis in human A549 cells assessed as early apoptotic cells at 0.5 uM after 48 hrs by Annexin V-FITC/propidium iodide staining based flow cytometry (reference value: 1.19%); format: functional; method in brief: as §2
[6] = system: HCT-116; test: Antiproliferative activity against human HCT116 cells assessed as decrease in cell viability after 72 hrs by CCK-8 assay; format: functional, cell-based; conditions: HCT-116, 72 h; method in brief: as §1
[7] = AUC (0 to infinity) in ICR mouse at 4 mg/kg, iv after 0.08 to 24 hrs by LC-MS/MS analysis; format: ADME, organism-based; design: dose 4 mg/kg, time infinity, route intravenous; conditions: in vivo
Method in brief: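 Male ICR mice (29.7~37.4 g), single iv dose 4 mg/kg in DMSO:40% SBE-β-CD 20:80 (v/v). Retro-orbital blood at 0.08–24 h into EDTA-K2 tubes; plasma protein-precipitated with acetonitrile containing internal standards, analysed by LC-MS/MS; n=3 per time point; noncompartmental analysis.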

[8] = system: SMMC-7721; test: Antiproliferative activity against human SMMC7721 cells assessed as growth inhibition at 8 uM after 72 hrs by CCK-8 assay relative to control; format: functional; conditions: SMMC-7721, 72 h, read-out: GI
[9] = system: A549; test: Induction of apoptosis in human A549 cells assessed as early apoptotic cells at 1 uM after 48 hrs by Annexin V-FITC/propidium iodide staining based flow cytometry (reference value: 1.19%); format: functional; method in brief: as §2
[10] = system: A549; test: Cell cycle arrest in human A549 cells assessed as accumulation of cells at G0/G1 phase at 0.5 uM after 48 hrs by propidium iodide staining-based flow cytometry (reference value: 73.35%); format: functional
[11] = system: A549; test: Cell cycle arrest in human A549 cells assessed as increase in accumulation of cells at G2/M phase after 48 hrs by propidium iodide staining-based flow cytometry; format: functional
[12] = system: A549; test: Cell cycle arrest in human A549 cells assessed as accumulation of cells at G2/M phase at 2 uM after 48 hrs by propidium iodide staining-based flow cytometry (reference value: 13.62%); format: functional

Row | SMILES | inhibition of growth at 8 µM [1] [%] | IC50 [2] [µM] | viability at 0.5 µM [3] [%] | Activity [4] [%] | Activity [5] [%] | IC50 [6] [µM] | AUC(0-inf) [7] [ng·h/mL] | inhibition of growth at 8 µM [8] [%] | Activity [9] [%] | Activity [10] [%] | Activity [11] | Activity [12] [%]
1 | COc1ccc(SCc2ccc(C(=O)Nc3ccccc3N)cc2)cc1 | 81.8 | 3.01 | 66 | 41.07 | 5.21 | 1.64 | 740 | 80.1 | 19.8 | 64.38 | Dose-dependent effect | 48.06
2 | CCc1ccc(SCc2ccc(C(=O)Nc3ccccc3N)cc2)cc1 | 71.1 | 2.42 | 80.8 | 30.39 | 11 | 1.74 | 874 | 82.9 | 6.52 | 33.89 | Dose-dependent effect | 66.48
